≈ marks a conversion by molar mass, not a printed value. Calls of active or inactive are those of the source. No cut-off for these calls is given here.
Columns and labels:
Aspergillus fumigatus = assay: Antifungal activity against Aspergillus fumigatus HIC 6094 after 48 hrs by broth dilution method; type: functional; conditions: HIC 6094, 48 h
Method in brief: (§1)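 Fungi grown on potato dextrose agar for two weeks at 28 °C. Spores washed three times and resuspended in water at 10⁵ spores/mL initial inoculum. Compounds dissolved in DMSO, serial twofold dilutions 120–0.9 µM in potato dextrose broth. Wells inoculated with about 10^4 cells/mL and incubated ~48–72 h at 28 °C. MIC (µM) read against controls; NCCLS broth dilution.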

Trichophyton rubrum = assay: Antifungal activity against Trichophyton rubrum IFO 9185 after 48 hrs by broth dilution method; type: functional; conditions: IFO 9185, 48 h; method in brief: as §1
Candida albicans = assay: Antifungal activity against Candida albicans ATCC 10231 after 48 hrs by broth dilution method; type: functional; conditions: ATCC 10231, 48 h
Method in brief: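 Yeast grown 48 h at 28 °C in YPD broth (1% yeast extract, 2% peptone, 2% dextrose), centrifuged and washed twice in sterile water. Compounds dissolved in DMSO, serial twofold dilutions 120–0.9 µM in potato dextrose broth. Wells inoculated with about 10^3 cells/mL and incubated ~48–72 h at 28 °C. MIC (µM) read against controls; NCCLS broth dilution.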

[1] = tested on: Trichophyton mentagrophytes; assay: Antifungal activity against Trichophyton mentagrophytes IFO 40996 after 48 hrs by broth dilution method; type: functional; conditions: IFO 40996, 48 h; method in brief: as §1
[2] = tested on: Ditylenchus myceliophagus; assay: Nematicidal activity against Ditylenchus myceliophagus assessed as immobile nematodes after 2 days; type: functional
Caenorhabditis elegans = assay: Nematicidal activity against Caenorhabditis elegans assessed as immobile nematodes after 2 days; type: functional, organism-based
Method in brief: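 Worms raised on 8P plates with Na22 bacteria as food. Adults from five-day cultures suspended in water at about 100–250 nematodes/mL. 100 µL of suspension added to compound solutions at various concentrations in 24-well plates at 25 °C. Percentage of immobile worms scored after two days; LD50 derived.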

SMILES: COc1ccccc1C1SC2C(=NOC2c2ccc(F)cc2)N1c1ccc(C)cc1 (centres undefined)
- MIC (Aspergillus fumigatus): 120 µM (≈ 50.5 µg/mL)
- MIC (Trichophyton rubrum): > 120 µM
- MIC (Candida albicans): 60 µM (≈ 25.2 µg/mL)
- MIC [1]: 120 µM (≈ 50.5 µg/mL)

SMILES: COc1ccc(Cc2ccc(OC)c(C3SC4C(=NOC4c4ccc(F)cc4)N3c3ccc(Cl)cc3)c2)cc1C1SC2C(=NOC2c2ccc(F)cc2)N1c1ccc(Cl)cc1 (centres undefined)
- MIC (Aspergillus fumigatus): 3.75 µM (≈ 3.35 µg/mL)
- MIC (Trichophyton rubrum): 3.75 µM (≈ 3.35 µg/mL)
- Activity [2]: Active
- Activity (Caenorhabditis elegans): Active
- MIC (Candida albicans): 3.75 µM (≈ 3.35 µg/mL)
- MIC [1]: 3.75 µM (≈ 3.35 µg/mL)

SMILES: COc1ccccc1C1SC2C(=NOC2c2ccc(F)cc2)N1c1ccccc1 (centres undefined)
- MIC (Aspergillus fumigatus): > 120 µM
- MIC (Trichophyton rubrum): > 120 µM
- MIC (Candida albicans): 120 µM (≈ 48.8 µg/mL)
- MIC [1]: > 120 µM

SMILES: COc1ccc(Cc2ccc(OC)c(C3SC4C(=NOC4c4ccc(F)cc4)N3c3ccccc3)c2)cc1C1SC2C(=NOC2c2ccc(F)cc2)N1c1ccccc1 (centres undefined)
- MIC (Aspergillus fumigatus): 60 µM (≈ 49.5 µg/mL)
- MIC (Trichophyton rubrum): 30 µM (≈ 24.7 µg/mL)
- Activity [2]: Active
- Activity (Caenorhabditis elegans): Active
- MIC (Candida albicans): 30 µM (≈ 24.7 µg/mL)
- MIC [1]: 60 µM (≈ 49.5 µg/mL)

SMILES: COc1ccccc1C1SC2C(=NOC2c2ccc(F)cc2)N1c1ccc([N+](=O)[O-])cc1 (centres undefined)
- MIC (Aspergillus fumigatus): 60 µM (≈ 27.1 µg/mL)
- MIC (Trichophyton rubrum): 120 µM (≈ 54.2 µg/mL)
- MIC (Candida albicans): 30 µM (≈ 13.5 µg/mL)
- MIC [1]: 30 µM (≈ 13.5 µg/mL)

SMILES: COc1ccc(Cc2ccc(OC)c(C3SC4C(=NOC4c4ccc(F)cc4)N3c3ccc([N+](=O)[O-])cc3)c2)cc1C1SC2C(=NOC2c2ccc(F)cc2)N1c1ccc([N+](=O)[O-])cc1 (centres undefined)
- MIC (Aspergillus fumigatus): 30 µM (≈ 27.4 µg/mL)
- MIC (Trichophyton rubrum): 30 µM (≈ 27.4 µg/mL)
- Activity [2]: Active
- Activity (Caenorhabditis elegans): Active
- MIC (Candida albicans): 15 µM (≈ 13.7 µg/mL)
- MIC [1]: 7.5 µM (≈ 6.86 µg/mL)

SMILES: COc1ccc(Cc2ccc(OC)c(C3SC4C(=NOC4c4ccc(F)cc4)N3c3ccc(C)cc3)c2)cc1C1SC2C(=NOC2c2ccc(F)cc2)N1c1ccc(C)cc1 (centres undefined)
- MIC (Aspergillus fumigatus): 30 µM (≈ 25.6 µg/mL)
- MIC (Trichophyton rubrum): > 120 µM
- Activity [2]: Active
- Activity (Caenorhabditis elegans): Active
- MIC (Candida albicans): 7.5 µM (≈ 6.4 µg/mL)
- MIC [1]: 15 µM (≈ 12.8 µg/mL)

SMILES: COc1ccc(Cc2ccc(OC)c(C3SC4C(=NOC4c4ccc(F)cc4)N3c3ccc(O)cc3)c2)cc1C1SC2C(=NOC2c2ccc(F)cc2)N1c1ccc(O)cc1 (centres undefined)
- MIC (Aspergillus fumigatus): 15 µM (≈ 12.9 µg/mL)
- MIC (Trichophyton rubrum): 7.5 µM (≈ 6.43 µg/mL)
- Activity [2]: Active
- Activity (Caenorhabditis elegans): Active
- MIC (Candida albicans): 15 µM (≈ 12.9 µg/mL)
- MIC [1]: 7.5 µM (≈ 6.43 µg/mL)

SMILES: COc1ccccc1C1SC2C(=NOC2c2ccc(F)cc2)N1c1ccc(F)cc1 (centres undefined)
- MIC (Aspergillus fumigatus): 60 µM (≈ 25.5 µg/mL)
- MIC (Trichophyton rubrum): 60 µM (≈ 25.5 µg/mL)
- MIC (Candida albicans): 120 µM (≈ 50.9 µg/mL)
- MIC [1]: 60 µM (≈ 25.5 µg/mL)

SMILES: COc1ccc(Cc2ccc(OC)c(C3SC4C(=NOC4c4ccc(F)cc4)N3c3ccccc3C)c2)cc1C1SC2C(=NOC2c2ccc(F)cc2)N1c1ccccc1C (centres undefined)
- MIC (Aspergillus fumigatus): 3.75 µM (≈ 3.2 µg/mL)
- MIC (Trichophyton rubrum): 3.75 µM (≈ 3.2 µg/mL)
- Activity [2]: Active
- Activity (Caenorhabditis elegans): Active
- MIC (Candida albicans): 3.75 µM (≈ 3.2 µg/mL)
- MIC [1]: 3.75 µM (≈ 3.2 µg/mL)

SMILES: COc1ccc(Cc2ccc(OC)c(C3SC4C(=NOC4c4ccc(F)cc4)N3c3ccc(F)cc3)c2)cc1C1SC2C(=NOC2c2ccc(F)cc2)N1c1ccc(F)cc1 (centres undefined)
- MIC (Aspergillus fumigatus): 3.75 µM (≈ 3.23 µg/mL)
- MIC (Trichophyton rubrum): 3.75 µM (≈ 3.23 µg/mL)
- Activity [2]: Active
- Activity (Caenorhabditis elegans): Active
- MIC (Candida albicans): 3.75 µM (≈ 3.23 µg/mL)
- MIC [1]: 3.75 µM (≈ 3.23 µg/mL)

SMILES: COc1ccccc1C1SC2C(=NOC2c2ccc(F)cc2)N1c1ccc(O)cc1 (centres undefined)
- MIC (Aspergillus fumigatus): 60 µM (≈ 25.3 µg/mL)
- MIC (Trichophyton rubrum): > 120 µM
- MIC (Candida albicans): 60 µM (≈ 25.3 µg/mL)
- MIC [1]: 60 µM (≈ 25.3 µg/mL)

SMILES: COc1ccccc1C1SC2C(=NOC2c2ccc(F)cc2)N1c1ccccc1C (centres undefined)
- MIC (Aspergillus fumigatus): 30 µM (≈ 12.6 µg/mL)
- MIC (Trichophyton rubrum): 15 µM (≈ 6.31 µg/mL)
- MIC (Candida albicans): 60 µM (≈ 25.2 µg/mL)
- MIC [1]: 30 µM (≈ 12.6 µg/mL)

SMILES: COc1ccccc1C1SC2C(=NOC2c2ccc(F)cc2)N1c1ccc(Cl)cc1 (centres undefined)
- MIC (Aspergillus fumigatus): 30 µM (≈ 13.2 µg/mL)
- MIC (Trichophyton rubrum): 30 µM (≈ 13.2 µg/mL)
- MIC (Candida albicans): 30 µM (≈ 13.2 µg/mL)
- MIC [1]: 30 µM (≈ 13.2 µg/mL)

SMILES: C[C@@H]1[C@H](O)[C@@H](C)/C=C/C=C/C=C/C=C/C=C/C=C/C=C/[C@H](O[C@@H]2O[C@H](C)[C@@H](O)[C@H](N)[C@@H]2O)C[C@@H]2O[C@](O)(C[C@@H](O)C[C@@H](O)[C@H](O)CC[C@@H](O)C[C@@H](O)CC(=O)O[C@H]1C)C[C@H](O)[C@H]2C(=O)O [AMPHOTERICIN B]
- MIC (Aspergillus fumigatus): 3.75 µM (≈ 3.47 µg/mL)
- MIC (Trichophyton rubrum): 3.75 µM (≈ 3.47 µg/mL)
- MIC (Candida albicans): 7.5 µM (≈ 6.93 µg/mL)
- MIC [1]: 3.75 µM (≈ 3.47 µg/mL)
